One block for each compound: values may come before it.
Tests used:
rat EP4 receptor [1] = biological target: T1, rat EP4 receptor (Rattus norvegicus, UniProt P43114); assay: CRE-regulated SEAP reporter; format: cell-based
rat EP4 receptor [2] = biological target: T1, rat EP4 receptor; assay: cAMP production, rat EP4 receptor expressed in HEK293T cells; format: cell-based; conditions: read-out: rat EP4 receptor cAMP levels EC50; mean ± SEM
rat BMCs [3] = assay: ALP enzyme activity in total rat bone marrow cell culture, day 9; format: cell-based; conditions: for change in ALP activity over vehicle treated cultures: doses ranging from 1 pM to 10 μM, once at plating
How it was run: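 Unfractionated BMCs from tibiae and femora of young or old female or male Sprague-Dawley rats, extruded into MEMα with 10% FCS and 50 μg/mL gentamicin, triturated and filtered. Plated at 1.8 × 10^5 cells/cm2 and dosed once at plating from 1000x ethanol stocks. Dex (10 nM final) added day 4. Day 9 lysis (Tris pH 8.4, ZnCl2, MgCl2, Triton X-100); pNPP, 405 nm; n = 8 wells; EC50 by non-linear regression.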

[4] = In vivo pharmacokinetics after intravenous dosing in rats; conditions: intravenous 0.5 mg/kg, male Sprague-Dawley rats
How it was run: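 Single intravenous dose of 0.5 mg/kg in 3 male Sprague-Dawley rats. Blood sampled up to 24 h post-dose; plasma levels measured by LC-MS/MS. Parameters calculated from the plasma concentration–time course by non-compartmental analysis.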

[5] = Protein binding in rat plasma by equilibrium dialysis; format: in vitro ADME; conditions: 10 μM, equilibrium dialysis 4 hours 37°C
rat BMCs [6] = assay: Bone phenotype marker gene expression in BMCs; format: cell-based; conditions: 1μM once at plating
How it was run: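 BMCs from young female rats dosed once at plating with 1μM test compound or 0.1% ethanol. Dex (10 nM final) added day 4. From day 7, fed every 3 days with medium containing ascorbic acid 100 μg/mL, dex 10 nM and βGP 10 mM. On set days, total RNA taken (n = 3 per time point), quantified at 260 nm, reverse transcribed, and analysed by SYBR Green qPCR.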

rat BMCs [7] = assay: ALP-positive colony area in BMC cultures; format: cell-based; conditions: 1μM, day 9, compared to vehicle
human EP3 = conditions: read-out: human EP3 binding Ki; ref Barrett et al., 2019; cited from earlier work
cytochrome P450 = conditions: in vitro safety test; ref Barrett et al., 2019; cited from earlier work
Half-life in rat blood = format: in vitro ADME; conditions: 1 μM, 37°C
How it was run: (§1)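 Test compound at 1 μM in rat blood or plasma, 37°C, sampled at 0, 30, 60, 90 and 120 min. Quenched with acetonitrile, centrifuged, analyte peak areas read by HPLC-MS/MS.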

cells = assay: Overt toxicity in cells; format: cell-based; conditions: except at a very high dose
rat BMCs [8] = assay: Adipogenesis assay, Oil Red O staining in BMC cultures; format: cell-based; conditions: 1μM, insulin and dexamethasone, day 12, versus vehicle
rat BMCs [9] = assay: Osteoclastogenesis assay, TRAP-positive cells in BMC cultures; format: cell-based; conditions: for number of TRAP positive cells in the absence of exogenous M-CSF and RANKL: data not shown; for number of TRAP-positive cells: various doses, in the presence of 16 ng/mL RANKL and 16 ng/mL M-CSF, versus vehicle
[10] = system: non-EP prostanoids receptors (DP, FP, IP and TP); conditions: tested at 10 μM; ref Barrett et al., 2019; cited from earlier work
rat BMCs [11] = assay: Mineralization of BMC cultures; format: cell-based; conditions: 1μM, day 21, compared to vehicle
How it was run: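 Rat BMCs dosed at plating with 1μM test compound or 0.1% ethanol vehicle (n = 4 or 6 wells); in the short-exposure arm, 30 or 60 min suspension exposure. Dex added day 4; from day 7, osteogenic medium (ascorbic acid, dex, βGP) every 3 days. Day 21: fixed in 2% paraformaldehyde, stained with 5% AgNO3 plus UV, von Kossa-positive area per well quantified by imaging.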

Half-life in rat plasma = format: in vitro ADME; conditions: 1 μM, 37°C
How it was run: as §1

[12] = Chemical stability of KMN-159; format: physicochemical
[13] = in vitro safety test; ref Barrett et al., 2019; cited from earlier work
rat BMCs [14] = assay: Total adherent cell number in BMC cultures; format: cell-based; conditions: 1μM, days 5, 6, or 7, versus vehicle
[15] = Half-life and intrinsic clearance in rat hepatocytes; format: in vitro ADME
How it was run: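 Incubated at 37°C with 0.7 million viable rat hepatocytes/mL, sampled at 0, 30, 60, 90 and 120 min. Each sample quenched with acetonitrile and centrifuged; analyte peak areas measured by HPLC-MS/MS to derive half-life and intrinsic clearance.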

human EP4 = human EP4 (Homo sapiens, UniProt P35408); conditions: read-out: human EP4 binding Ki; ref Barrett et al., 2019; cited from earlier work
Chain of human EP4 (P35408 whole entry): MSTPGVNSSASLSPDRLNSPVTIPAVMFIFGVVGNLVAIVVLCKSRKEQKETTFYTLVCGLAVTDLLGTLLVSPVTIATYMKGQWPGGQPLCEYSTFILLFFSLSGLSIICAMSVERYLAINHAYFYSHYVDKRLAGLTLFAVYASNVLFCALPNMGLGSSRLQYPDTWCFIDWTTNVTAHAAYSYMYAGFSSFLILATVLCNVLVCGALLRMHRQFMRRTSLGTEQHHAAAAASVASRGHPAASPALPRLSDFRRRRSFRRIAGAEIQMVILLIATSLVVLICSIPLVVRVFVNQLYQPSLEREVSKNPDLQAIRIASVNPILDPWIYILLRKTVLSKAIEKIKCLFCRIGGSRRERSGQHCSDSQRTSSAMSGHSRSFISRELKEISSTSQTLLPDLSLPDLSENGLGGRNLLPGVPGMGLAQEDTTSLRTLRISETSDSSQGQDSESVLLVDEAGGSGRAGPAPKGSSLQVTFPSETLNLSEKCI

bacterial = conditions: in vitro safety test; ref Barrett et al., 2019; cited from earlier work
[16] = in vitro safety test; ref Barrett et al., 2019; cited from earlier work; remark: listed apart in the source
rat EP2 receptor [17] = biological target: T2, rat EP2 receptor (Rattus norvegicus, UniProt Q62928); assay: CRE-regulated SEAP reporter; format: cell-based
T2 sequence (Q62928 whole entry): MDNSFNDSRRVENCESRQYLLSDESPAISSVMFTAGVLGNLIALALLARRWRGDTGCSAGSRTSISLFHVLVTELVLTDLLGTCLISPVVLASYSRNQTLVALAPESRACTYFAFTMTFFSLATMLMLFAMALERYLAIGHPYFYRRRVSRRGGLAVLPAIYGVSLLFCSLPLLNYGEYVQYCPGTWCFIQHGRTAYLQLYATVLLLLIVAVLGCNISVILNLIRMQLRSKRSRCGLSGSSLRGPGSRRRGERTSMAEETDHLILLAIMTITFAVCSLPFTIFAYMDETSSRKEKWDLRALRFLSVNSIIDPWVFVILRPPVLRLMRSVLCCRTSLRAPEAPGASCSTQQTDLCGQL

rat EP2 receptor [18] = biological target: T2, rat EP2 receptor; assay: cAMP production, rat EP2 receptor expressed in HEK293T cells; format: cell-based
[19] = read-out: rat EP4 receptor CREB activation EC50, CRE-SEAP reporter, mean ± SEM

T1 sequence (P43114 whole entry): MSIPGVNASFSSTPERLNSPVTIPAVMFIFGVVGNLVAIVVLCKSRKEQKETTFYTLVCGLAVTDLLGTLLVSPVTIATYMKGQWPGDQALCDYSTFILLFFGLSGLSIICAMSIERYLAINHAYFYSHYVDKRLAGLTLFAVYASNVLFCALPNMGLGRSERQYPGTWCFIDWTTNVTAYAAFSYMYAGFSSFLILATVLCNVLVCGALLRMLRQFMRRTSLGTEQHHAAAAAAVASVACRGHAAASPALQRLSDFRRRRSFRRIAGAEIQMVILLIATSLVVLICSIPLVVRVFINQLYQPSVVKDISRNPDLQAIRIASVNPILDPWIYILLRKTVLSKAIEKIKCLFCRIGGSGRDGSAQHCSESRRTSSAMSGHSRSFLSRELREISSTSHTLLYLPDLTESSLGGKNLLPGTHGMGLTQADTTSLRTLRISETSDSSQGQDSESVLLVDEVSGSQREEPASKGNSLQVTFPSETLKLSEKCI

EC50 (rat EP4 receptor [1]; [19]): 0.16 ± 0.049 nM
EC50 (rat EP4 receptor [2]): 2.6 ± 0.62 nM
Structure (SMILES): CCCCCC(O)C=CC1CCC(=O)N1CCCCCCC(=O)O (stereo not shown) [11-deoxy-8-aza-PGE1, reference compound]

Structure (SMILES): CCCCC[C@H](O)/C=C/[C@H]1CCC(=O)[C@@H]1CCCCCCC(=O)O [11-deoxy-PGE1, reference compound]
EC50 (rat EP4 receptor [1]; [19]): 0.06 ± 0.012 nM
EC50 (rat EP4 receptor [2]): 1.3 ± 0.24 nM

Structure (SMILES): CCCCC[C@H](O)/C=C/[C@H]1CCC(=O)[C@@H]1C/C=C\CCCC(=O)O [11-deoxy-PGE2, reference compound]
EC50 (rat EP4 receptor [2]): 1.1 ± 0.16 nM

EC50 (rat EP4 receptor [1]; [19]): 0.17 ± 0.014 nM
EC50 (rat EP4 receptor [2]): 2.6 ± 0.31 nM
Structure (SMILES): CCC#CC[C@H](C)[C@H](O)/C=C/[C@H]1CCC(=O)N1CCCCCCC(=O)O [KMN-80]
potency in the BMC ALP assay compared with parent compound 11-deoxy-8-aza-PGE1 (rat BMCs [3]; young female rat BMCs): unchanged from the parent compound

Structure (SMILES): CCC#CC[C@H](C)[C@H](O)/C=C/[C@H]1CC(F)(F)C(=O)N1CCCCCCC(=O)O [KMN-159]
area under the curve (extrapolated to infinity) [4]: 21.8 ± 5.55 ng·h/mL
in vivo clearance rate [4]: 0.398 ± 0.0992 mL/min/kg
mean residence time last [4]: 8.3 ± 1.0 min
steady state volume of distribution [4]: 3.41 ± 1.15 L/kg
clearance ([4]; Table 3): 398 ± 99.2 mL/min/kg
protein binding [5]: 53.8 ± 3.5%
RANKL expression (rat BMCs [6]; all timepoints tested, versus vehicle): significantly increased expression
Runx2 mRNA increase in expression (rat BMCs [6]; day 5): ~ 2 x
Runx2 expression (rat BMCs [6]; days 19 and 25, versus vehicle): significantly increased
osteocalcin gene expression (rat BMCs [6]; later days, versus vehicle): increased with both, time in culture and KMN-159 treatment
ALP mRNA expression (rat BMCs [6]; versus vehicle): increased
OPG expression (rat BMCs [6]; versus vehicle): either unchanged or decreased
collagen type IαI expression (rat BMCs [6]; versus vehicle): further increased
ALP positive area (rat BMCs [7]): increase the ALP positive area
EC50 (rat EP4 receptor [1]; [19]): 0.03 ± 0.003 nM
Ki (human EP3): 258 nM
cytochrome P450 inhibition (cytochrome P450): negative
half life - blood (Half-life in rat blood): >2 h
overt toxicity in cells (cells): no overt toxicity
Oil Red O staining (adipocyte formation) (rat BMCs [8]): no significant change
number of TRAP positive cells in the absence of exogenous M-CSF and RANKL (rat BMCs [9]): none was observed
number of TRAP-positive cells (rat BMCs [9]): significantly increased numbers of TRAP-positive cells
binding to the non-EP prostanoids receptors [10]: no detectable binding
increase in ALP activity compared to vehicle treated cells (rat BMCs [3]; 1μM, 10 minutes exposure then compound removed, ALP day 9): approximately 3 fold
induction of ALP as percent of the maximum reached between 30 and 60 minutes of exposure (rat BMCs [3]; 1μM, 10 minutes exposure, ALP measured 9 days later): approximately 75%
increase in potency in the BMCs compared to 11-deoxy-8-aza-PGE1 (rat BMCs [3]; young female rat BMCs, ALP EC50): approximately 40 fold
mineralized area detected by von Kossa staining (rat BMCs [11]): increase in mineralized area
half life - plasma (Half-life in rat plasma): >2 h
recovery ([12]; in aqueous solution and upon sterilization by autoclaving or gamma irradiation, data not shown): higher than 90%
degradation of crystalline solid ([12]; storage at room temperature for over two years): no measurable degradation
micronucleus formation [13]: negative
total cell number (rat BMCs [14]): no significant differences
intrinsic clearance - hepatocytes [15]: <8.2 μL/min/10^6 cells
half life - hepatocytes ([15]; 0.7 million viable cells/mL, 37°C): >2 h
Ki (human EP4): 0.38 nM
EC50 (rat EP4 receptor [2]): 0.5 ± 0.08 nM
bacterial cytotoxicity (bacterial): negative
Ames fluctuation [16]: negative

EC50 (rat EP4 receptor [1]; [19]): 0.03 ± 0.007 nM
EC50 (rat EP4 receptor [2]): 0.3 ± 0.025 nM
Structure (SMILES): CCCCC[C@H](O)/C=C/[C@H]1CC(F)(F)C(=O)N1CCCCCCC(=O)O [KMN-165]

EC50 (rat EP2 receptor [17]): 4.5 ± 0.46 nM
EC50 (rat EP2 receptor [18]): 79.5 ± 9.1 nM
Structure (SMILES): CCCCC[C@H](O)/C=C/[C@H]1[C@H](O)CC(=O)[C@@H]1CCCCCCC(=O)O [PGE1, prostaglandin E1]

Structure (SMILES): CCCCC[C@H](O)/C=C/[C@H]1[C@H](O)CC(=O)[C@@H]1C/C=C\CCCC(=O)O [PGE2, prostaglandin E2, reference compound]
ALP positive area (rat BMCs [7]): increase the ALP positive area
EC50 (rat EP4 receptor [1]): 0.03 ± 0.002 nM
Oil Red O staining (adipocyte formation) (rat BMCs [8]): no significant change
number of TRAP positive cells in the absence of exogenous M-CSF and RANKL (rat BMCs [9]): none was observed
number of TRAP-positive cells (rat BMCs [9]): significantly increased numbers of TRAP-positive cells
total cell number (rat BMCs [14]): no significant differences

Structure (SMILES): CCCC1([C@H](O)C/C=C/[C@H]2[C@H](O)CC(=O)[C@@H]2CCCCCCC(=O)OC)CCC1 [butaprost, reference compound]
change in ALP activity over vehicle treated cultures (rat BMCs [3]): no change in ALP activity

Structure (SMILES): CS(=O)(=O)NC(=O)CCC/C=C\C[C@H]1C(=O)C[C@@H](O)[C@@H]1/C=C/[C@@H](O)COc1ccccc1 [sulprostone, reference compound]
change in ALP activity over vehicle treated cultures (rat BMCs [3]): no change in ALP activity
